Data: ChEMBL document CHEMBL1126202, “Dual-action penems and carbapenems” (J Med Chem, 1992)

How the values were obtained:
[1] = tested on: Bacteroides thetaiotaomicron; experiment: In vitro antibacterial activity against Bacteroides thetaiotaomicron 62B; format: functional
Method in brief: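 Anaerobic MICs were determined in microtiter plates in Schaedler's broth supplemented with coenzyme I and hemin. Incubation was under an oxygen-free hydrogen-carbon dioxide atmosphere.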

[2] = tested on: Clostridium perfringens; experiment: In vitro antibacterial activity against Clostridium perfringens 13424; format: functional
Method in brief: (§1)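 MIC by broth dilution in microtiter plates, run in an oxygen-free hydrogen–carbon dioxide atmosphere. Medium: Schaedler's broth with coenzyme I and hemin added.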

[3] = tested on: Hathewaya histolytica; experiment: In vitro antibacterial activity against clostridium histolyticum 503-86; format: functional
Method in brief: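 Anaerobic MIC, run in microtiter plates in Schaedler's broth supplemented with coenzyme I and hemin. Incubated in an oxygen-free hydrogen–carbon dioxide atmosphere.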

[4] = tested on: Escherichia coli; experiment: In vitro antibacterial activity against Escherichia coli 25922; format: functional
Method in brief: (§2)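 MIC was determined by agar dilution on Mueller-Hinton agar. Serial 2-fold aqueous dilutions were diluted 10-fold in agar to give final concentrations of 128 to 0.0156 μg/mL. Plates were inoculated by Steers replicator with overnight broth cultures diluted 100-fold.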

[5] = tested on: Escherichia coli; experiment: In vitro antibacterial activity against Escherichia coli 257; format: functional
[6] = tested on: Escherichia coli; experiment: In vitro antibacterial activity against Escherichia coli TEM-1 (constitutive beta-lactamase producer); format: functional; method in brief: as §2
[7] = tested on: Escherichia coli; experiment: Concentration inhibiting [14C]- Penicillin G binding to Escherichia coli UB1005 PBP4 (penicillin binding protein) 49 kDa; format: functional
Method in brief: (§3)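 Solubilized membranes from sonicated E. coli UB1005 were used as the PBP source. Inhibition of [14C]penicillin G binding to the PBPs was measured.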

[8] = tested on: Proteus mirabilis; experiment: In vitro antibacterial activity against Proteus mirabilis 90; format: functional
Method in brief: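 Proteus MICs were determined by agar dilution on Mueller-Hinton agar containing 3% agar. Serial 2-fold dilutions gave final concentrations of 128 to 0.0156 μg/mL. Plates were replicator-inoculated with 100-fold-diluted overnight broth cultures.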

[9] = biological target: Penicillin-binding protein 2 (Staphylococcus aureus) (UniProt Q53729); experiment: Concentration inhibiting [14C]- Penicillin G binding to Staphylococcus aureus ATCC 29213 Penicillin binding protein 2, 80 kDa
[10] = biological target: T1, Peptidoglycan D,D-transpeptidase MrdA (Escherichia coli K-12) (UniProt P0AD65); experiment: Concentration inhibiting [14C]- Penicillin G binding to Escherichia coli UB1005 PBP2 (penicillin binding protein) 66 kDa; method in brief: as §3
T1 sequence (whole entry): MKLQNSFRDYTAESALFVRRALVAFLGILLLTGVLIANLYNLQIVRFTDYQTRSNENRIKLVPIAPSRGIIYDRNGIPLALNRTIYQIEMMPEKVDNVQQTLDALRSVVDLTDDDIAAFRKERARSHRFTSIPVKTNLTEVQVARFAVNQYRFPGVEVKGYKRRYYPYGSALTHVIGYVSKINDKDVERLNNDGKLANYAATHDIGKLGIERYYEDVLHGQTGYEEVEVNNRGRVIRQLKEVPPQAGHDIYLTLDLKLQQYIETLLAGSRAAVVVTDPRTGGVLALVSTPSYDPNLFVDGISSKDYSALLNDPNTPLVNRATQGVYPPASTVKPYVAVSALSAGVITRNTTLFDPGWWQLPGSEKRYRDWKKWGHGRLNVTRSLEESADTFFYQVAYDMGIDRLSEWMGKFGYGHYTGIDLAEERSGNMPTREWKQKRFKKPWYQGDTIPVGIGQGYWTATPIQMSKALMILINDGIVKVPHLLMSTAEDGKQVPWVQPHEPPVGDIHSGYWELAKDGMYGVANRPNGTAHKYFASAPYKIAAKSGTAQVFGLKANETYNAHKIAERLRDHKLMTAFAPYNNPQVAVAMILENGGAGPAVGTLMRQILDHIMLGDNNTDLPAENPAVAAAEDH

[11] = tested on: Pseudomonas aeruginosa; experiment: In vitro antibacterial activity against Pseudomonas aeruginosa 8780; format: functional; method in brief: as §2
[12] = tested on: Staphylococcus aureus; experiment: In vitro antibacterial activity against Staphylococcus aureus 67(methicillin resistant); format: functional
Method in brief: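 MIC by agar dilution on Mueller-Hinton agar. Compounds were serially 2-fold diluted in water, final 128 to 0.0156 μg/mL in agar. Inoculum: overnight broth culture diluted 100-fold, applied with a Steers replicator.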

[13] = tested on: Streptococcus pyogenes; experiment: In vitro antibacterial activity against Streptococcus pyogenes 4; format: functional
Method in brief: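 Streptococcal MICs were determined by agar dilution on brain heart infusion agar supplemented with 20 units/mL bovine liver catalase. Final concentrations were 128 to 0.0156 μg/mL from 2-fold dilutions. Inocula were overnight broth cultures diluted 100-fold, applied by Steers replicator.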

[14] = tested on: Staphylococcus aureus; experiment: In vitro antibacterial activity against staphylococcus aureus smith; format: functional; method in brief: as §2
[15] = tested on: Clostridioides difficile; experiment: In vitro antibacterial activity against Clostridium difficile 701; format: functional
[16] = tested on: Bacteroides fragilis; experiment: In vitro antibacterial activity against Bacteroides fragilis F117A; format: functional; method in brief: as §1
[17] = biological target: T2, Penicillin-binding protein 1 (Staphylococcus aureus (strain COL)) (UniProt F4NA86); experiment: Concentration inhibiting [14C]- Penicillin G binding to Staphylococcus aureus ATCC 29213 Penicillin binding protein 1, 87 kDa
T2 sequence (whole entry): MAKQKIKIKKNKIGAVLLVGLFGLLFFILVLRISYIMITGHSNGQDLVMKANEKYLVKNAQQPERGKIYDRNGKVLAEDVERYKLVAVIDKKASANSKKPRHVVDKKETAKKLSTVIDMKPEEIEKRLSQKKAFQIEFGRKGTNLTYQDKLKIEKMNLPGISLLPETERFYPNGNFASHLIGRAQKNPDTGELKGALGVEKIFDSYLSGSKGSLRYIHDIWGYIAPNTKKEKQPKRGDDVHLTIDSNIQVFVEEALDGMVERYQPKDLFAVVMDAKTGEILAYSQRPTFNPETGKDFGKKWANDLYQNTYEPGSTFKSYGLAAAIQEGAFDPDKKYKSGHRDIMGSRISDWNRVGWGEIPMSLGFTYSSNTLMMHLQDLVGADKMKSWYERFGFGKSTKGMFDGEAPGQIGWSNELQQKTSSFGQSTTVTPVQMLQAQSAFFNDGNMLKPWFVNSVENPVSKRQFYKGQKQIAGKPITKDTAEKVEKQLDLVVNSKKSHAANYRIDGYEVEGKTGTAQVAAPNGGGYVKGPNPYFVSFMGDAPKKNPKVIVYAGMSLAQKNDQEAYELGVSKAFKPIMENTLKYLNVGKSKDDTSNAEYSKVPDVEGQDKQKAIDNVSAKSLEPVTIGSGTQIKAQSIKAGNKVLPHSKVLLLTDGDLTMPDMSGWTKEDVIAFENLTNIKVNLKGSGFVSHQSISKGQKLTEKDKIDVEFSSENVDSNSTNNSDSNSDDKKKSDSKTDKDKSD

Row | Structure (SMILES) | MIC [1] [µg/mL] | MIC [2] [µg/mL] | MIC [3] [µg/mL] | MIC [4] [µg/mL] | MIC [5] [µg/mL] | MIC [6] [µg/mL] | IC90 [7] [µg/mL] | MIC [8] [µg/mL] | IC90 [9] [µg/mL] | IC90 [10] [µg/mL] | MIC [11] [µg/mL] | MIC [12] [µg/mL] | MIC [13] [µg/mL] | MIC [14] [µg/mL] | MIC [15] [µg/mL] | MIC [16] [µg/mL] | IC90 [17] [µg/mL]
1 | C[C@@H](O)[C@H]1C(=O)N2C(C(=O)[O-])=C(COC(=O)c3cn(CCF)c4c(F)c(N5CCN(C)CC5)c(F)cc4c3=O)S[C@H]12.[Na+] | 4 | < 0.125 | < 0.125 | 0.25 | 0.25 | 0.5 | > 100 | 1 | 0.5 | 10 | 16 | 1 | < 0.0156 | 0.125 | 1 |  | 
2 | C[C@@H](O)[C@H]1C(=O)N2C(C(=O)[O-])=C(COC(=O)N3CCN(c4cc5c(cc4F)c(=O)c(C(=O)O)cn5C4CC4)CC3)S[C@H]12.[Na+] | 16 | 0.25 | 0.25 | 0.06 | 0.0625 | 0.0625 | > 100 | 1 | 2 | 30 | 2 | 4 | 0.0313 | 0.125 | 8 | 1 | 2
3 | C[C@@H](O)[C@H]1C(=O)N2C(C(=O)[O-])=C(CO)S[C@H]12.[Na+] | 0.125 | 0.5 |  |  | 4 | 4 | > 100 | 8 |  | 30 | 64 | > 64 | 0.125 | 0.25 | 2 | 64 | 30
